Legend:
Rattus norvegicus [1] = species on record: Rattus norvegicus; assay: Selectivity ratio of IC50 for rat GluA1 receptor flip form to IC50 for rat GluN1/2A receptor
Summary of the method: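 Ratio IC50(GluA1)/IC50(GluN1/2A), each IC50 from composite dose−response data of 5 to 10 oocytes in two-electrode voltage clamp. GluA1_i driven by 300 μM glutamate; GluN1/2A driven by 100 μM glutamate plus 100 μM glycine; antagonist coapplied.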

[2] = molecular target: Glutamate NMDA receptor; Grin1/Grin2a (Rattus norvegicus, UniProt P35439+Q00959); assay: Inhibition of rat GluN1/2A receptor expressed in Xenopus laevis oocyte assessed as glutamate and glycine-induced current at holding potentials from -80 to -40 mV by two electrode voltage clamp analysis
Glutamate NMDA receptor; Grin1/Grin2a, sequence (Q00959 whole entry, other chains not shown): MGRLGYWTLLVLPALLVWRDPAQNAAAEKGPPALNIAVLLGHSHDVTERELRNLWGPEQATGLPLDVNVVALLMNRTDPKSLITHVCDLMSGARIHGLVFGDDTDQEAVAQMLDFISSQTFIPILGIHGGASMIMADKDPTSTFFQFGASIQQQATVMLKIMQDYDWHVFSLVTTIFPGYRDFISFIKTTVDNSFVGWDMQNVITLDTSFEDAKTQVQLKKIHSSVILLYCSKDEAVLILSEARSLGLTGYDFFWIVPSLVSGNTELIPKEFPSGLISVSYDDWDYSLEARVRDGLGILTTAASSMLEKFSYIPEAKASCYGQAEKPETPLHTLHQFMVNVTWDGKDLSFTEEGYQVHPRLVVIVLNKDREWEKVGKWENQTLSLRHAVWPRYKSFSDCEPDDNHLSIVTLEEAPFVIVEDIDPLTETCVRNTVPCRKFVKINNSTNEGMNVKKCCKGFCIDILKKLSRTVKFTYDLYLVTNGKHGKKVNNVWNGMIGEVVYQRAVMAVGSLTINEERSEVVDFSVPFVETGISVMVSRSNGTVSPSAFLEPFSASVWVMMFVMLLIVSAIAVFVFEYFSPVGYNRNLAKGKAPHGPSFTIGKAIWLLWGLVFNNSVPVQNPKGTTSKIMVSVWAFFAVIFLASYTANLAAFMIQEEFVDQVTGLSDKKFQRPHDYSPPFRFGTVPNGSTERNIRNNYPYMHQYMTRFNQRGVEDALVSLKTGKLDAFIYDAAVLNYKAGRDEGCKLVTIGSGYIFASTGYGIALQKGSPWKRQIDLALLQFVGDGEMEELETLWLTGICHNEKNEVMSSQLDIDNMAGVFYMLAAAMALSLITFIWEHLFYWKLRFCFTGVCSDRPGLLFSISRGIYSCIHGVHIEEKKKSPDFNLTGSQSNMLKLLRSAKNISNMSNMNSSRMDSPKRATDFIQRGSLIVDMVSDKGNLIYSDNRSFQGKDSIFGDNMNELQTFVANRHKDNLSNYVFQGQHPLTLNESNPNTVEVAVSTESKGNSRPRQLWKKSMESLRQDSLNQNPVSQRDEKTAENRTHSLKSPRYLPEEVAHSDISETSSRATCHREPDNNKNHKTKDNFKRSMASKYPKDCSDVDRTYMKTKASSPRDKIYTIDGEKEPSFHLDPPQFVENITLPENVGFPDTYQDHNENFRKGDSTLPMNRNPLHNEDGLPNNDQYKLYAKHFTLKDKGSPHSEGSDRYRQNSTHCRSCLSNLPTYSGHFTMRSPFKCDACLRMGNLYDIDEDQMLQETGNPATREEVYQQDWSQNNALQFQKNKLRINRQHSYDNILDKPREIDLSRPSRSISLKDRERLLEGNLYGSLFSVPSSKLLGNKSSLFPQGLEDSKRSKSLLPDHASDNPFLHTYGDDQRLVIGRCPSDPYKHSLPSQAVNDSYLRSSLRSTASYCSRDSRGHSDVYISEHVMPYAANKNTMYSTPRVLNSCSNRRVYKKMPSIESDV
Summary of the method: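 Oocytes injected with 25 nL GluN1/N2A cRNA (1:1, 0.05 ng/nL), held at 17 °C in Barth's medium with gentamicin, recorded 3−6 days later by two-electrode voltage clamp in frog Ringer's. Current evoked by 100 μM L-glutamate plus 100 μM glycine, antagonist coapplied at rising levels; holding potentials −40, −60, −80 mV. IC50 from logistic fit, triplicate curves.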

Glutamate receptor 1 = Glutamate receptor 1 (Rattus norvegicus, UniProt P19490); assay: Inhibition of rat GluA1 receptor flip form expressed in Xenopus laevis oocyte assessed as glutamate-induced current at holding potentials from -80 to -40 mV by two electrode voltage clamp analysis
Glutamate receptor 1, sequence (P19490 whole entry, the tested form may be a part): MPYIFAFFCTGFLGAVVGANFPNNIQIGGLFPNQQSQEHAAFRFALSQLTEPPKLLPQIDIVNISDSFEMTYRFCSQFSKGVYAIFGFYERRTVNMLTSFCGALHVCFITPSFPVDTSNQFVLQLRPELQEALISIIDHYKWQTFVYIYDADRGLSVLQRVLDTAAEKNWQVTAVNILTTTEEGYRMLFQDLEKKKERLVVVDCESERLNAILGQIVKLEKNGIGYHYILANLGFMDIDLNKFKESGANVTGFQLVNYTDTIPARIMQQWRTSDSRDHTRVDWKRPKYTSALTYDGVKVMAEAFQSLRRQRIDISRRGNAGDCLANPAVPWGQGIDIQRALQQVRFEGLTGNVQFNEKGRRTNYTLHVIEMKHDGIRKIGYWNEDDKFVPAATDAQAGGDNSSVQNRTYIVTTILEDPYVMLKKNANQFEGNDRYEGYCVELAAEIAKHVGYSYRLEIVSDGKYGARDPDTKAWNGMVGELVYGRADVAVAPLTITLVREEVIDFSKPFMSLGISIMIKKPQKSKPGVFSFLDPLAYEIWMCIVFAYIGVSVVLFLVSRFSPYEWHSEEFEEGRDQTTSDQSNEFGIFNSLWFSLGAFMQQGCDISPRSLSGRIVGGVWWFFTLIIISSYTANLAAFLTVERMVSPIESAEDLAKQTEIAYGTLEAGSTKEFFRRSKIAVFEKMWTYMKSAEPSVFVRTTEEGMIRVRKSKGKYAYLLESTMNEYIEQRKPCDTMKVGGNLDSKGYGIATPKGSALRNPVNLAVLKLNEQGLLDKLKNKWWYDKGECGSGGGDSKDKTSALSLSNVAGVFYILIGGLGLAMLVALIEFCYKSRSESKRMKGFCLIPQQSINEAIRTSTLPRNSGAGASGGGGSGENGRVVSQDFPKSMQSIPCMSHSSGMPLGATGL
Summary of the method: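 Oocytes injected with 25 nL GluA1_i cRNA (1 ng/nL), kept at 17 °C in Barth's medium with gentamicin, recorded 3−6 days later under two-electrode voltage clamp in frog Ringer's superfusion. Current evoked by 300 μM L-glutamate, then increasing antagonist coapplied with agonist; holding potentials −40, −60, −80 mV. Per-oocyte logistic fit for IC50, triplicate curves.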

Rattus norvegicus [3] = species on record: Rattus norvegicus; assay: Selectivity ratio of IC50 for rat GluN1/2A receptor to IC50 for rat GluA1 receptor flip form
Summary of the method: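 Ratio IC50(GluN1/2A)/IC50(GluA1), each IC50 from composite dose−response data of 5 to 10 oocytes in two-electrode voltage clamp. GluA1_i driven by 300 μM glutamate; GluN1/2A driven by 100 μM glutamate plus 100 μM glycine; antagonist coapplied.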

Row | SMILES | Ratio IC50 (Rattus norvegicus [1]) | IC50 [2] | IC50 (Glutamate receptor 1) | Ratio IC50 (Rattus norvegicus [3])
1 | N=C(N)NCCC[C@H](N)C(=O)NCCCCCNCCCCCCCNC(=O)[C@H](CC(N)=O)NC(=O)Cc1ccc(O)cc1O | 7 |  |  | 
2 | NC(=O)C[C@H](NC(=O)Cc1ccc(O)cc1O)C(=O)NCCCCCCCNCCCCCNC(=O)[C@@H](N)CCCN=C(N)N |  | 17 nM | 118 nM | 
3 | N=C(N)NCCC[C@H](N)C(=O)NCCCCCCCNCCCCCNC(=O)[C@H](CC(N)=O)NC(=O)Cc1ccc(O)cc1O | 0.09 | 842 nM | 78 nM | 11
4 | N=C(N)NCCC[C@H](N)C(=O)NCCCCNCCCCCCCCNC(=O)[C@H](CC(N)=O)NC(=O)Cc1ccc(O)cc1O | 10 |  |  | 
5 | N=C(N)NCCC[C@H](N)C(=O)NCCCCCCCCCNCCCNC(=O)[C@H](CC(N)=O)NC(=O)Cc1ccc(O)cc1O | < 0.06 | > 3000 nM | 171 nM | < 0.06
6 | NC(=O)C[C@H](NC(=O)Cc1ccc(O)cc1O)C(=O)NCCCCCCCCCNCCCNC(=O)[C@@H](N)CCCN=C(N)N |  | 14 nM | 454 nM | 
7 | N=C(N)NCC[C@@H](N)C(=O)NCCCCCNCCCCCCCNC(=O)[C@@H](NC(=O)Cc1ccc(O)cc1O)c1c[nH]c2ccccc12 | 3.4 |  |  | 
8 | N=C(N)NCCC[C@H](N)C(=O)NCCCNCCCNCCCCCNC(=O)[C@H](CC(N)=O)NC(=O)Cc1ccc(O)cc1O | 8 | 10 nM |  | 
9 | N=C(N)NCC[C@@H](N)C(=O)NCCCCCNCCCCCCCNC(=O)[C@H](CC(=O)O)NC(=O)Cc1ccc(O)cc1O | 0.07 | 2230 nM | 167 nM | 13
10 | N=C(N)NCCC[C@H](N)C(=O)NCCCNCCCCCCCCCNC(=O)[C@H](CC(N)=O)NC(=O)Cc1ccc(O)cc1O | 32 |  |  | 
11 | NC(=O)C[C@H](NC(=O)Cc1ccc(O)cc1O)C(=O)NCCCCCCCCNCCCCNC(=O)[C@@H](N)CCCN=C(N)N |  | 8 nM | 83 nM | 
12 | N=C(N)NCCC[C@H](N)C(=O)NCCCCCCCCNCCCCNC(=O)[C@H](CC(N)=O)NC(=O)Cc1ccc(O)cc1O | 0.08 | 231 nM | 19 nM | 12
13 | N=C(N)NCCC[C@H](N)C(=O)NCCCCCCNCCCCCCNC(=O)[C@H](CC(N)=O)NC(=O)Cc1ccc(O)cc1O | 2 | 21 nM | 46 nM | 
